Calls of active or inactive are those of the source. The calls are words filed in the database; no cut-off is given here.
Tests used:
[1] = test system: SW480; experiment: Cell cycle arrest in human SW480 cells assessed as 4n cells at 30 uM after 48 hrs by flow cytometry; assay type: functional
Summary of the method: (§1)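 SW480 cells treated 48 h at 30 µM in 0.1% DMSO medium. DNA content measured by propidium iodide flow cytometry. Cells gated as 2n G0/G1, S (2<n<4), 4n G2/M and >4n (polyploid). Data are means ± SD of a representative experiment among three independent.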

[2] = test system: SW480; experiment: Cell cycle arrest in human SW480 cells assessed as accumulation at G0/G1 phase at 30 uM after 48 hrs by flow cytometry; assay type: functional; summary of the method: as §1
[3] = test system: SW480; experiment: Antiproliferative activity against human SW480 cells assessed as cell viability using propidium iodide staining after 48 hrs; assay type: functional, cell-based; settings: for IC50: SW480, 48 h
Summary of the method: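 SW480 cells grown in RPMI with 10% FBS and 1% antibiotics; 30,000 cells/well seeded, treated after 24 h with compound in 0.1% DMSO (1 nM to 100 µM; 0.1% DMSO control). At 48 h adherent (trypsinized) plus detached cells stained with 1 µg/mL propidium iodide, counted by flow cytometry. IC50 from parametric regression of % viable cells vs control; triplicate wells, three experiments.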

[4] = test system: SW480; experiment: Cell cycle arrest in human SW480 cells assessed as >4n cells at 30 uM after 48 hrs by flow cytometry; assay type: functional; summary of the method: as §1
[5] = test system: SW480; experiment: Cell cycle arrest in human SW480 cells assessed as accumulation at S phase at 30 uM after 48 hrs by flow cytometry; assay type: functional; summary of the method: as §1
[6] = test system: SW480; experiment: Cell cycle arrest in human SW480 cells assessed as disturbance of diploid cells at 30 uM after 48 hrs by flow cytometry; assay type: functional, cell-based; summary of the method: as §1
[7] = test system: SW480; experiment: Cell cycle arrest in human SW480 cells assessed as tetraploid cells generation at 30 uM after 48 hrs by flow cytometry; assay type: functional, cell-based; summary of the method: as §1
[8] = test system: SW480; experiment: Cell cycle arrest in human SW480 cells assessed as polyploid cells generation at 30 uM after 48 hrs by flow cytometry; assay type: functional, cell-based; summary of the method: as §1
[9] = test system: SW480; experiment: Cell cycle arrest in human SW480 cells assessed as increase of 4n and >4n cells at 0.5 uM after 48 hrs by flow cytometry; assay type: functional, cell-based
Summary of the method: (§2)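 SW480 cells treated for 48 h at 0.2, 0.5 or 1.0 µM. DNA content was read by propidium iodide staining and flow cytometry. Populations were gated as 2n G0/G1, S (2<n<4), 4n G2/M and >4n. Means ± SD of a representative experiment out of three.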

[10] = test system: SW480; experiment: Cell cycle arrest in human SW480 cells assessed as accumulation of polyploid cells at 0.5 uM after 48 hrs by microscopic analysis; assay type: functional, cell-based
Summary of the method: (§3)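 SW480 cells left untreated or exposed to 0.5 µM for 48 h. Actin was immunostained (Alexa 488) to show cell shape and nuclei were stained with Hoechst 33342. Fluorescence microscopy at 100x with identical settings; example of three independent experiments.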

[11] = test system: SW480; experiment: Cell cycle arrest in human SW480 cells assessed as mitotic disturbances using Hoechst staining at 0.5 uM after 48 hrs by microscopic analysis; assay type: functional, cell-based; summary of the method: as §3
[12] = test system: SW480; experiment: Cell cycle arrest in human SW480 cells assessed as increase of 4n and >4n cells at 1 uM after 48 hrs by flow cytometry; assay type: functional, cell-based; summary of the method: as §2
[13] = test system: SW480; experiment: Antiproliferative activity against human SW480 cells assessed as cell viability using propidium iodide staining after 48 hrs; settings: SW480, 48 h
[14] = test system: SW480; experiment: Cell cycle arrest in human SW480 cells assessed as increase of 4n and >4n cells at 0.2 uM after 48 hrs by flow cytometry; assay type: functional, cell-based; summary of the method: as §2
[15] = test system: SW480; experiment: Antiproliferative activity against human SW480 cells assessed as cell viability using propidium iodide staining; assay type: functional, cell-based; settings: TDE = time-dependent effect
Summary of the method: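 SW480 colon carcinoma cells grown in RPMI with 10% FBS and 1% antibiotics. 30,000 cells/well were seeded, then treated after 24 h in medium with 0.1% DMSO (vehicle control 0.1% DMSO) at 1 nM to 100 µM for 48 h. Adherent plus detached cells were stained with 1 µg/mL propidium iodide and counted by flow cytometry. IC50 came from parametric regression of % viable cells vs control. Triplicate wells, three experiments.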

[16] = test system: SW480; experiment: Cell cycle arrest in human SW480 cells assessed as cytokinesis cells at 0.5 uM after 48 hrs by microscopic analysis; assay type: functional, cell-based; summary of the method: as §3
[17] = test system: SW480; experiment: Antiproliferative activity against human SW480 cells assessed as cell viability using propidium iodide staining at 0.5 uM after 72 hrs; assay type: functional, cell-based
Summary of the method: (§4)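 SW480 cells (RPMI, 10% FBS, 1% antibiotics) seeded at 30,000/well and treated 24 h later in 0.1% DMSO medium; 0.1% DMSO alone as control. After 24, 48 and 72 h, trypsinized adherent plus detached cells were labelled with 1 µg/mL propidium iodide and viable (PI-excluding) cells counted by flow cytometry. Triplicate wells; representative of three experiments, means ± SD.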

[18] = test system: SW480; experiment: Antiproliferative activity against human SW480 cells assessed as cell viability using propidium iodide staining at 0.2 uM after 72 hrs; assay type: functional, cell-based; summary of the method: as §4

Compound | IC50 [3] | Activity [6] | Activity [7] | Activity [8] | also measured
COc1cc(/C=C/c2cc(OC)cc(OC)c2O)cc(OC)c1 | 17 µM | – | – | – | Activity [1]: 25%; Activity [2]: 50%; Activity [4]: 10%; Activity [5]: 15%
COc1cc(/C=C/c2ccc(OC)c(OC)c2)c(O)c(OC)c1 | 42 µM | – | – | – | –
COc1ccc(/C=C/c2cc(OC)cc(OC)c2O)cc1 | 43 µM | Active | Active | Active | –
COc1ccc(/C=C\c2cc(OC)cc(OC)c2O)cc1 | 18 µM | Active | Active | Active | –
COc1cc(/C=C\c2cc(OC)cc(OC)c2)cc(OC)c1 | 13 µM | Active | Active | Active | –
COc1cc(/C=C\c2cc(OC)cc(OC)c2O)cc(OC)c1 | 7 µM | Active | Active | Active | –
COc1cc(/C=C\c2ccc(OC)c(OC)c2)c(O)c(OC)c1 | 10 µM | Active | Active | Active | –
COc1cc(/C=C/c2cc(OC)cc(OC)c2)cc(OC)c1 | 48 µM | – | – | – | Activity [1]: 25%; Activity [2]: 50%; Activity [4]: 10%; Activity [5]: 15%
COc1ccc(/C=C\c2cc(OC)cc(OC)c2)cc1 [8Z-3,4',5-TRIMETHOXYSTILBENE] | 0.3 µM | Active | Active | Active | Activity [9]: Active; Activity [10]: Active; Activity [11]: Active; Activity [12]: Active; Activity [3]: Dose-dependent effect; IC50 [13]: 0.3 µM; Activity [14]: inactive; Activity [15]: tde; Activity [16]: Active; Activity [17]: inactive; Activity [18]: inactive
COc1cc(/C=C/c2ccc(OC)c(OC)c2)cc(OC)c1 [(E)-3,4,3',5'-TETRAMETHOXYSTILBENE] | 100 µM | – | – | – | Activity [1]: 25%; Activity [2]: 50%; Activity [4]: 10%; Activity [5]: 15%
COc1cc(/C=C\c2ccc(OC)c(OC)c2)cc(OC)c1 [(Z)-3,4,3',5'-TETRAMETHOXYSTILBENE] | 9.5 µM | Active | Active | Active | –
Oc1ccc(/C=C\c2cc(O)cc(O)c2)cc1 [CIS-RESVERATROL] | 90 µM | – | – | – | Activity [1]: 25%; Activity [2]: 50%; Activity [4]: 10%; Activity [5]: 15%
Oc1ccc(/C=C/c2cc(O)cc(O)c2)cc1 [RESVERATROL] | 20 µM | – | – | – | –
COc1ccc(/C=C/c2cc(OC)cc(OC)c2)cc1 [TRISMETHOXYRESVERATROL] | 54 µM | Active | Active | Active | –

Source: ChEMBL document CHEMBL1177861, “Structural determinants of resveratrol for cell proliferation inhibition potency: experimental and docking studies of new analogs” (Eur J Med Chem, 2010)
